Experimental findings from ChEMBL document CHEMBL1138738, “Synthesis, in vitro pharmacology, structure-activity relationships, and pharmacokinetics of 3-alkoxy-2-amino-6-fluorobicyclo[3.1.0]hexane-2,6-dicarboxylic acid derivatives as potent and selective group II metabotropic glutamate receptor antagonists” (J Med Chem, 2004) are described below.

A short description of data set [1]: Concentration of compound in plasma of rat after 3h of oral dose 10 mg/kg. It is filed as ADME, organism-based. The arrangement: dose 10 mg/kg, route oral. The procedure, abridged:
(§1)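 Rats given a single peroral dose of 10 mg/kg. Plasma and cerebrum were sampled at 1, 3, 6 and 24 h. Concentrations were measured by LC/ESI-MS/MS using an internal standard. Detection limits were 1 ng/mL in plasma and 1.5 ng/g in brain. Tmax, Cmax, terminal half-life (lambda z) and predicted AUCinf were derived from the mean time-course levels.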

Data set [2] in a line: Maximum time required to achieve peak plasma concentration upon oral dose of 30 mg/kg to rats. In kind it is ADME, organism-based. The arrangement: dose 30 mg/kg, route oral. The following applies: rat. Put shortly: (§2)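 Fasted rats were dosed orally at 3, 10 or 30 mg/kg. Plasma concentration-time profiles were measured by LC/ESI-MS/MS. Cmax, Tmax, elimination half-life and AUCinf were derived per dose group and reported as mean ± deviation.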

The nature of data set [3]: Concentration of compound in brain of rat after 1 hr of oral dose 10 mg/kg. In kind it is ADME, organism-based. Set-up: dose 10 mg/kg, route oral. The procedure, abridged: as §1
Data set [4] can be described thus: Concentration of compound in plasma of rat after 6 hr of oral dose 10 mg/kg. It is filed as ADME, organism-based. Set-up: dose 10 mg/kg, route oral. The procedure, abridged:
as §1

The nature of data set [5]: Peak plasma concentration in rats upon oral dose of 10 mg/kg. Set-up: dose 10 mg/kg, route oral. In kind it is ADME, organism-based. The following applies: rat. The procedure, abridged: as §2
Data set [6] can be described thus: Maximum time required to achieve peak plasma concentration in rat plasma upon oral dose of 10 mg/kg. In kind it is ADME, organism-based. The arrangement: dose 10 mg/kg, route oral. Put shortly: as §1
Data set [7] deals with T1, Metabotropic glutamate receptor 5 (Rattus norvegicus, UniProt P31424). Nature of the data set: Concentration required to inhibit metabotropic glutamate receptor 5 activity of rat expressed in CHO cells. In kind it is cell-based.
The target of data set [8] is T2, Metabotropic glutamate receptor 6 (Rattus norvegicus, UniProt P35349). The data set can be described thus: Effective concentration for agonistic activity towards metabotropic glutamate receptor 6 of rat expressed in CHO cells. In kind it is functional, cell-based.
Data set [9] concerns the target T2, Metabotropic glutamate receptor 6. The data set can be described thus: Concentration required to inhibit metabotropic glutamate receptor 6 activity of rat expressed in CHO cells. It is filed as cell-based.
Data set [10] has as its target T3, Metabotropic glutamate receptor 2 (Rattus norvegicus, UniProt P31421). The data set can be described thus: Effective concentration for agonistic activity towards metabotropic glutamate receptor 2 of rat expressed in CHO cells. In kind it is functional, cell-based.
The nature of data set [11]: Half-life in rat upon oral dose of 3 mg/kg. The arrangement: dose 3 mg/kg, route oral. The following applies: in vivo. In kind it is ADME, organism-based. Put shortly: as §2
Data set [12] in a line: Half-life in rat upon oral dose of 30 mg/kg. In kind it is ADME, organism-based. The arrangement: dose 30 mg/kg, route oral. The following applies: in vivo. The procedure, abridged: as §2
In data set [13] the target is T4, Metabotropic glutamate receptor 3 (Rattus norvegicus, UniProt P31422). The data set can be described thus: Binding affinity towards metabotropic glutamate receptor 3 of rat expressed in CHO cells was determined by using [3H]MGS-0008. In kind it is cell-based.
Data set [14] can be described thus: Half-life in rat brain upon oral dose of 10 mg/kg. In kind it is ADME, organism-based. The arrangement: dose 10 mg/kg, route oral. Put shortly:
as §1

Data set [15] deals with T5, Metabotropic glutamate receptor 1 (Rattus norvegicus, UniProt P23385). The data set can be described thus: Effective concentration for agonistic activity towards metabotropic glutamate receptor 1 of rat expressed in CHO cells. In kind it is functional, cell-based.
The nature of data set [16]: Peak plasma concentration in rats upon oral dose of 30 mg/kg. It is filed as ADME, organism-based. Set-up: dose 30 mg/kg, route oral. The following applies: rat. Put shortly:
as §2

The target of data set [17] is T4, Metabotropic glutamate receptor 3. The data set can be described thus: Effective concentration for agonistic activity towards metabotropic glutamate receptor 3 of rat expressed in CHO cells. It is filed as functional, cell-based.
A short description of data set [18]: Concentration of compound in brain of rat after 3h of oral dose 10 mg/kg. It is filed as ADME, organism-based. The arrangement: dose 10 mg/kg, route oral. Put shortly: as §1
Data set [19] in a line: Maximum time required to achieve peak plasma concentration upon oral dose of 3 mg/kg to rats. It is filed as ADME, organism-based. Set-up: dose 3 mg/kg, route oral. The following applies: rat. The procedure, abridged: as §2
Data set [20] can be described thus: Peak plasma concentration in rat plasma upon oral dose of 10 mg/kg. In kind it is ADME, organism-based. Set-up: dose 10 mg/kg, route oral. Put shortly:
as §1

Data set [21] in a line: Peak plasma concentration in rat brain upon oral dose of 10 mg/kg. It is filed as ADME, organism-based. The arrangement: dose 10 mg/kg, route oral. The procedure, abridged:
as §1

Data set [22] can be described thus: Concentration of compound in brain of rat after 24 hr of oral dose 10 mg/kg. It is filed as ADME, organism-based. Set-up: dose 10 mg/kg, route oral. Put shortly: as §1
Data set [23] in a line: Concentration of compound in brain of rat after 6 hr of oral dose 10 mg/kg. In kind it is ADME, organism-based. Set-up: dose 10 mg/kg, route oral. Put shortly: as §1
The target of data set [24] is Metabotropic glutamate receptor 7 (Rattus norvegicus, UniProt P35400). The data set can be described thus: Binding affinity towards metabotropic glutamate receptor 7 of rat expressed in CHO cells was determined by using [3H]LY341495.
Data set [25] addresses Metabotropic glutamate receptor 4 (Rattus norvegicus, UniProt P31423). The data set can be described thus: Concentration required to inhibit metabotropic glutamate receptor 4 activity of rat expressed in CHO cells. In kind it is cell-based.
The nature of data set [26]: Half-life in rat plasma upon oral dose of 10 mg/kg. In kind it is ADME, organism-based. Set-up: dose 10 mg/kg, route oral. The procedure, abridged:
as §1

Data set [27] in a line: Maximum time required to achieve peak plasma concentration upon oral dose of 10 mg/kg to rats. It is filed as ADME, organism-based. Set-up: dose 10 mg/kg, route oral. The following applies: rat. Put shortly: as §2
Data set [28] can be described thus: Peak plasma concentration in rats upon oral dose of 3 mg/kg. It is filed as ADME, organism-based. Set-up: dose 3 mg/kg, route oral. The following applies: rat. The procedure, abridged: as §2
Data set [29] has as its target T4, Metabotropic glutamate receptor 3. Nature of the data set: Concentration required to inhibit metabotropic glutamate receptor 3 activity of rat expressed in CHO cells. In kind it is cell-based.
The nature of data set [30]: Half-life in rat upon oral dose of 10 mg/kg. It is filed as ADME, organism-based. Set-up: dose 10 mg/kg, route oral. The following applies: in vivo. Put shortly: as §2
Data set [31] addresses T5, Metabotropic glutamate receptor 1. The data set can be described thus: Concentration required to inhibit metabotropic glutamate receptor 1 activity of rat expressed in CHO cells. It is filed as cell-based.
Data set [32] is described as follows: Maximum time required to achieve peak plasma concentration in rat brain upon oral dose of 10 mg/kg. It is filed as ADME, organism-based. Set-up: dose 10 mg/kg, route oral. The procedure, abridged: as §1
Data set [33] deals with T3, Metabotropic glutamate receptor 2. Nature of the data set: Binding affinity towards metabotropic glutamate receptor 2 of rat expressed in CHO cells was determined by using [3H]MGS-0008. It is filed as cell-based.
The nature of data set [34]: Concentration of compound in plasma of rat after 24 hr of oral dose 10 mg/kg. It is filed as ADME, organism-based. Set-up: dose 10 mg/kg, route oral. The procedure, abridged:
as §1

Data set [35] is described as follows: Concentration of compound in plasma of rat after 1 hr of oral dose 10 mg/kg. In kind it is ADME, organism-based. The arrangement: dose 10 mg/kg, route oral. The procedure, abridged: as §1
Data set [36] deals with T1, Metabotropic glutamate receptor 5. Nature of the data set: Effective concentration for agonistic activity towards metabotropic glutamate receptor 5 of rat expressed in CHO cells. In kind it is functional, cell-based.

T1 sequence (P31424 whole entry): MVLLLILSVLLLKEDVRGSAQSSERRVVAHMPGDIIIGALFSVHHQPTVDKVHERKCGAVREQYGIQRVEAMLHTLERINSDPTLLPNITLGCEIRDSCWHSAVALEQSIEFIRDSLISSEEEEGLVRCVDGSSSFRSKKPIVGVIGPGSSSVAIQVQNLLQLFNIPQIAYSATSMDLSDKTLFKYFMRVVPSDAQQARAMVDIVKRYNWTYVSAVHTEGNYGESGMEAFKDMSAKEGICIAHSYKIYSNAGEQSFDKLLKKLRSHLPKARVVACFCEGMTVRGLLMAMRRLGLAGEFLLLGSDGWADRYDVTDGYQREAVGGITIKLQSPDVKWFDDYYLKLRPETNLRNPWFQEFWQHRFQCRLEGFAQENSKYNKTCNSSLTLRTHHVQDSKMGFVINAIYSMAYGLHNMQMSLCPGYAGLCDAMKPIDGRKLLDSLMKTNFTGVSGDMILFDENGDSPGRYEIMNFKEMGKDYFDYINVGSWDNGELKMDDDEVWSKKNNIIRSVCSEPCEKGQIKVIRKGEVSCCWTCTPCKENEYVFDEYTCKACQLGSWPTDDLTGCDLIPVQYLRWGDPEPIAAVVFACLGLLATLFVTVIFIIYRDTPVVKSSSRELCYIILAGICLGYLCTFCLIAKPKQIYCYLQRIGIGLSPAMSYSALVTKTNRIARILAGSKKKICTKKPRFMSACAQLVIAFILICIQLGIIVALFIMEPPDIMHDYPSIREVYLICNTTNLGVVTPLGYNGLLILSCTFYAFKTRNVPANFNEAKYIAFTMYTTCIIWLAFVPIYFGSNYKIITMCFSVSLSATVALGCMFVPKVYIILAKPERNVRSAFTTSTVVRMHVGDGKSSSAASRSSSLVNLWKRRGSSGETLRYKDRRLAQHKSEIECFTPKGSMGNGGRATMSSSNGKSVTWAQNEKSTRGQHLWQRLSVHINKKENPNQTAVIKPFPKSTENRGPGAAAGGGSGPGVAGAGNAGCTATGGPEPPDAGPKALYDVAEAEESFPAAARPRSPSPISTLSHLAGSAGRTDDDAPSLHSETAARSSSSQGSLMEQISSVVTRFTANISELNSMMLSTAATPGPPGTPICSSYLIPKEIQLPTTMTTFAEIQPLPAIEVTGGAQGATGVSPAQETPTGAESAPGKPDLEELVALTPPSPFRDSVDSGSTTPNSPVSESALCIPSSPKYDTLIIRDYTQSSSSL
T2 sequence (P35349 whole entry): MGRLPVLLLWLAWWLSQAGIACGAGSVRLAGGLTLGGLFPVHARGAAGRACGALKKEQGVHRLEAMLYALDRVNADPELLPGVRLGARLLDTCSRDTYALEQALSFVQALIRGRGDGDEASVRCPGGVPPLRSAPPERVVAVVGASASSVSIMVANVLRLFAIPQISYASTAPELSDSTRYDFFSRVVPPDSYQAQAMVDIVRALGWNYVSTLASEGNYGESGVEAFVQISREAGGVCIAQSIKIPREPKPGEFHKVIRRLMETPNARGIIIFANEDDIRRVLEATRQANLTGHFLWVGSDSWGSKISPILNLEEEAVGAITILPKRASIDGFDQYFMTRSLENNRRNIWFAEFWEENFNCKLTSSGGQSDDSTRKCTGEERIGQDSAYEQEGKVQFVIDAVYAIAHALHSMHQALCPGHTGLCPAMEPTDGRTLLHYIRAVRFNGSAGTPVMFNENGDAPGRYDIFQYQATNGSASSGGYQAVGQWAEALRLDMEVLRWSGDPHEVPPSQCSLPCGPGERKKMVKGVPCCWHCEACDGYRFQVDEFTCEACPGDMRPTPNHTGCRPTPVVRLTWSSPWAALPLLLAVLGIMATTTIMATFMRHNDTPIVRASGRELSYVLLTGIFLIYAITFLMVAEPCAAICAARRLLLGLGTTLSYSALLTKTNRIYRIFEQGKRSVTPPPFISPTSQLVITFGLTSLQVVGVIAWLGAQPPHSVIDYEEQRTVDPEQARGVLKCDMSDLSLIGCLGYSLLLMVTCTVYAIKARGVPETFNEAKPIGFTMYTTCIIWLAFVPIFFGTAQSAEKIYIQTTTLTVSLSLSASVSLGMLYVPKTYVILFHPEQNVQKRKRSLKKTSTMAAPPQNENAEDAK
T4 sequence (P31422 whole entry): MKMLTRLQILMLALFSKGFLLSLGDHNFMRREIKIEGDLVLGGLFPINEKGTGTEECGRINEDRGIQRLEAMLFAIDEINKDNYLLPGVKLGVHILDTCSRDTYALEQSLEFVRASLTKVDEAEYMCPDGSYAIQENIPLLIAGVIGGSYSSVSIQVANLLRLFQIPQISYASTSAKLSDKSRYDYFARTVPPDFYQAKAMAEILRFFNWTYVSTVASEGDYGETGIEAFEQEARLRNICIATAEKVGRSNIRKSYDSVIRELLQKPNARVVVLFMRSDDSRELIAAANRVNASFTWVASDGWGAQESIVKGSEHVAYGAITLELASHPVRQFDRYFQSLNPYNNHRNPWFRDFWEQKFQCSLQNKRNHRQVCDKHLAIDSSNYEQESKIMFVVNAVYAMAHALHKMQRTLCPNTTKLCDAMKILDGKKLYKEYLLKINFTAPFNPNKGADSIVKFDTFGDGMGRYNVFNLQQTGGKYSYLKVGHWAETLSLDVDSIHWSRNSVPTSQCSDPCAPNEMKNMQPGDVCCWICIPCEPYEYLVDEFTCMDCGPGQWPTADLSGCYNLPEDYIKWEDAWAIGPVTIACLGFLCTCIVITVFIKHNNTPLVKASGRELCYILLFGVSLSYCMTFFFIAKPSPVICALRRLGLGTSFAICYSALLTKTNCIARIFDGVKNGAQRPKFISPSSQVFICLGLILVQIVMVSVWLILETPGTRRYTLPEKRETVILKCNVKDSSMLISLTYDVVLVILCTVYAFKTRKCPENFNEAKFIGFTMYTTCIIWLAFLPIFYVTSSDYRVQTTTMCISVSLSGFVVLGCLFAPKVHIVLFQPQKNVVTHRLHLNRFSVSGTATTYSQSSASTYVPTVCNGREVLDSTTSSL
T5 sequence (P23385 whole entry): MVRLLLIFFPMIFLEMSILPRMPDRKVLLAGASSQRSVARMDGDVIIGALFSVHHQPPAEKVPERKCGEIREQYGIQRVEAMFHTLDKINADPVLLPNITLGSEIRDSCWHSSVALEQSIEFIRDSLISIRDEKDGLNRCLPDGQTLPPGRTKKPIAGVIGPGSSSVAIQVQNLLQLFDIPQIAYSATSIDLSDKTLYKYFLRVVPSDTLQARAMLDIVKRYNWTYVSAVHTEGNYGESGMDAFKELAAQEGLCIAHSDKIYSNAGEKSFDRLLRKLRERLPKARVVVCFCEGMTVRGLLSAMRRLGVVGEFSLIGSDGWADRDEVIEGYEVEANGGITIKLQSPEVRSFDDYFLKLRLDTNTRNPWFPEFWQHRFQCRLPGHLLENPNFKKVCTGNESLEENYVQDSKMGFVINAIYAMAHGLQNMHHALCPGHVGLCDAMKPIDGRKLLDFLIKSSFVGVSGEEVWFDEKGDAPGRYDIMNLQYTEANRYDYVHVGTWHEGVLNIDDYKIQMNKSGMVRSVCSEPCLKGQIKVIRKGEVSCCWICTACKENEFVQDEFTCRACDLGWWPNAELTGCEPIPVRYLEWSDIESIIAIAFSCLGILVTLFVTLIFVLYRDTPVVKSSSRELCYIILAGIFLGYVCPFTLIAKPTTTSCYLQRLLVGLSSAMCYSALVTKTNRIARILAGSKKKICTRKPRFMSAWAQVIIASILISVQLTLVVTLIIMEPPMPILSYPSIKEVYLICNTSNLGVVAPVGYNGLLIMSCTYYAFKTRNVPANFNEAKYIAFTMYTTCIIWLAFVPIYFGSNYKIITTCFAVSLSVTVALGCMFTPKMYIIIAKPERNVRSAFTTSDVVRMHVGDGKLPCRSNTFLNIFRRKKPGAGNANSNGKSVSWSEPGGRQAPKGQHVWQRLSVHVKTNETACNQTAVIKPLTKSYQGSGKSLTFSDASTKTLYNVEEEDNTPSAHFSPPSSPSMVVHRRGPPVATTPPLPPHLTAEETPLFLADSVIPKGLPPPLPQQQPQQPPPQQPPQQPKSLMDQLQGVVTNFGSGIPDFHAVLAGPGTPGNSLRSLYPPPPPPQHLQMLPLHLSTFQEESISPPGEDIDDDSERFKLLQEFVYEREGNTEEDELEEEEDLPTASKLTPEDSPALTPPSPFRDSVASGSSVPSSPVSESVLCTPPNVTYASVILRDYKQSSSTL
T3 sequence (P31421 whole entry): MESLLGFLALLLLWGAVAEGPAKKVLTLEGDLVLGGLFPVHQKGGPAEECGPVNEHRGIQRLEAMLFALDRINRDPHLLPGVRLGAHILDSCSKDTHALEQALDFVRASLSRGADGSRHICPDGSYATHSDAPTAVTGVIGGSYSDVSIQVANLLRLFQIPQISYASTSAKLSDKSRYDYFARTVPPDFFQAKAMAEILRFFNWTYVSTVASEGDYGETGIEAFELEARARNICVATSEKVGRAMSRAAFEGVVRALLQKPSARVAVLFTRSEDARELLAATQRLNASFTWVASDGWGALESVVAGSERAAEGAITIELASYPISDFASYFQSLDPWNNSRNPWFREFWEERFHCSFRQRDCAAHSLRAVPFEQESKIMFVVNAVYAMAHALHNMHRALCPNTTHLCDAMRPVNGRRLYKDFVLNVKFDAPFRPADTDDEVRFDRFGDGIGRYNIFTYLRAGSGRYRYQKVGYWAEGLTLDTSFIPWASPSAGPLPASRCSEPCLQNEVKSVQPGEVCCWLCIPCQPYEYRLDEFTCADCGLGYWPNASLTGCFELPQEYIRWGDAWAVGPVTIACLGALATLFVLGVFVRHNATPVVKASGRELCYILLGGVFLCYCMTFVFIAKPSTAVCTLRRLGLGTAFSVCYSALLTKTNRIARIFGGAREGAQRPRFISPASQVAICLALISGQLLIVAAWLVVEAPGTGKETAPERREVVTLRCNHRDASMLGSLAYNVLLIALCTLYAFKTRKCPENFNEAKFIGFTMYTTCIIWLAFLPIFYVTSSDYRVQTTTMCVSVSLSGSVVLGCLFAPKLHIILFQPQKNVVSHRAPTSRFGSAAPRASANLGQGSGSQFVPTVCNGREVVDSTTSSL

With `N[C@]1(C(=O)O)[C@H]2[C@@H](C[C@H]1OCc1ccc(Cl)c(Cl)c1)[C@]2(F)C(=O)O`, the concentration at 3 h in [1] worked out at 429 ng/mL; in data set [18], 8.02 ng/mL. Further, the Tmax (as a rule, the time at which the peak concentration occurs) came out at 3.3 h in data set [2]; 6 h in data set [6]; 2 h in data set [19]; 2.7 h in [27]; 6 h in data set [32]. For the same compound, the concentration at 1 h is 3.88 ng/mL in data set [3] and 364 ng/mL in data set [35]. Further, the concentration at 6 h was found to be 492 ng/mL in [4] and 13.2 ng/mL in data set [23]. Further, the Cmax (as a rule, the highest concentration seen after dosing) in data set [5] turned out to be 932 ng/mL; in data set [16], 2960 ng/mL; in data set [20] it was 492 ng/mL; in data set [21], 13.2 ng/mL; in data set [28], 214 ng/mL. Besides, the 50% inhibitory concentration (IC50) – broadly, the midpoint of a concentration-inhibition curve – was found to be 117000 nM in data set [7]; 2060 nM in [9]; 1740 nM in data set [25]; 24 nM in [29]; 93300 nM in [31]. The half-maximal effective concentration (EC50) in data set [8], in data set [10], in [15], in data set [17] and in data set [36] was > 100000 nM throughout. Besides, the half-life (usually the time needed for the level to fall by half in the phase considered) in data set [11] is 2.15 h; in data set [12] it was 2.77 h; in data set [14], 10.9 h; in data set [26] it was 2.3 h; in data set [30], 2.76 h. For the same compound, the Ki (usually the dissociation constant of the complex between target and ligand, obtained from inhibition or displacement) in data set [13] worked out at 4.46 nM; in [24], 664 nM; in data set [33] it was 2.38 nM. Further, the values for the concentration at 24 h in data set [22] and in [34] were 4.22 ng/mL and 2.1 ng/mL, respectively.

On to `N[C@](CC1c2ccccc2Oc2ccccc21)(C(=O)O)[C@H]1C[C@@H]1C(=O)O`, for which the half-inhibitory concentration (IC50) stood at 11400 nM in data set [7], 1140 nM in data set [9], 2650 nM in [25] and 8990 nM in data set [31]. The concentration for a half-maximal effect (EC50) in [8], in data set [15] and in data set [36] was > 100000 nM throughout. In addition, the affinity in [24] corresponds to a Ki of 110 nM.
